Bioassay records: PubChem, Johns Hopkins Ion Channel Center
Rows were chosen to be rich in hits. Some 3.5% of all compounds tested hit in one or more screens of this group.
RGS4 block = human RGS4 inhibition; P49798; HEK293 M3R/RGS4 inducible, Fluo-4 calcium flux; hits give high values; triggered by carbachol at its EC20; B-score at 10 µM; actives 0.45% (n = 310,000);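 active = B-score, a plate-corrected calcium signal, over three deviations above library mean, with baseline fluorescence within five deviations of library mean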;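 also: RGS4 expression induced by doxycycline in cells with stable M3 receptor; B-score is computed from the integrated fluorescence ratio over baseline after carbachol; higher B-score means a larger calcium signal and so more RGS4 inhibition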
Target sequence (P49798 whole entry, looked up): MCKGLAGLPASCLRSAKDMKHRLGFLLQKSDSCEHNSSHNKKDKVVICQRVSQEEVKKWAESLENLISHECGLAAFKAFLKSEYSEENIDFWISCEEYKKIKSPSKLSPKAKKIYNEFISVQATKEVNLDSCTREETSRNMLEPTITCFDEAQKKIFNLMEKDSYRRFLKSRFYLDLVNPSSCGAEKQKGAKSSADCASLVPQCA
MrgX1 allo act = allosterically activates human MrgX1 receptor signaling; MrgX1-HEK293, Fluo-4 calcium flux, FDSS; hits give high values; B-score at 10 µM; actives 0.63% (n = 310,000); AID 588675;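 active = plate-corrected calcium response at least 3 library SD above typical, normal starting fluorescence, not activating the receptor alone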;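 also: compound read alongside a low EC10 to EC30 dose of BAM8-22 agonist; peak minus trough fluorescence over baseline measured at the second addition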
Target sequence (Q96LB2 whole entry, looked up): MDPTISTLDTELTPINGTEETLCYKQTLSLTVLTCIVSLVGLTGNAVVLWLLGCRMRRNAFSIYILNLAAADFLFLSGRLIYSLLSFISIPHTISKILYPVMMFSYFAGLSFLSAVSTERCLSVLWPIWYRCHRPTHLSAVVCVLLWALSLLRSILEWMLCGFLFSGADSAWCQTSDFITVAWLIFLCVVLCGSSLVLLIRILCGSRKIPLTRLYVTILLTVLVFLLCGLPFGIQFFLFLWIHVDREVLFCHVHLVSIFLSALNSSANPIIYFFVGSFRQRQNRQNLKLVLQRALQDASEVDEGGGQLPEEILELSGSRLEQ
MrgX1 agonist = agonists of human MrgX1 receptor | Q96LB2 | MrgX1-HEK293 cells, Fluo-4 calcium fluorescence, agonist mode; hits give high values | B-score at 10 µM | actives 0.44% (n = 310,000) | AID 588627;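 active = calcium response B-score plate-corrected fluorescence ratio at least 3 library SD, with starting fluorescence B-score inside 5 SD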
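System: HEK293 cells stably expressing human MrgX1 receptor; Dosing: test compound in the initial addition of three; Schedule: overnight plating, then 30 min 37 °C plus 30 min room-temperature dye loading; Detection: kinetic calcium dye fluorescence, Fluo-4 NW; Controls: per-plate positive and negative controls for Z′ factor.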
MrgX1 antagonist = blocks BAM8-22 activation of human MrgX1 receptor. MRGX1-HEK293 calcium flux, Fluo-4, BAM8-22 antagonism; hits give low values. B-score at 10 µM. actives 1.3% (n = 310,000). AID 588676;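 active = calcium-response B-score plate-corrected more than 3 library SD below zero, starting fluorescence within 5 deviations, no agonist response on first addition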;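 also: peak minus trough fluorescence over baseline after final BAM8-22 challenge near maximal dose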
RGS4 act = RGS4 potentiation or activation | AID 463111 | actives 0.92% (n = 310,000) | HEK293 M3R/inducible RGS4, carbachol calcium flux Fluo4; hits give low values | B-score at 10 µM;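 active = B-score of the integrated calcium signal more than 4 SD below the library mean, with starting fluorescence not abnormally high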;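 also: negative B-score means reduced calcium response which marks RGS4 activation or potentiation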
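Also added: carbachol at ECmax as muscarinic agonist stimulus; Assay system: HEK293 cells with stable M3R and inducible RGS4; Timing: overnight RGS4 induction, 30 min dye load 37 °C, 20 min compound RT; Measured by: Fluo4-AM (2 µM) calcium-flux fluorescence, kinetic read.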
MrgX1 ant reconf = confirmation of human MrgX1 receptor antagonists; shares compounds with MrgX1 antagonist; MrgX1-HEK293, BAM8-22 calcium flux, Fluo-4; hits give low values; remaining BAM8-22 calcium response % of control (hits give low values), % at 10 µM; actives 19% (n = 2,300); AID 602420;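 active = remaining agonist calcium response no higher than 100% minus 3 SD of agonist-only control wells, with starting fluorescence near control levels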;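 also: agonist BAM8-22 given at a near maximal EC90 to ECmax level; peak minus minimum fluorescence divided by baseline after agonist addition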
HEK293 Ca flux = MrgX1 antagonist counter-screen hit in parental HEK293 cells; AID 624111; shares compounds with MrgX1 antagonist; fluorescence ratio F(max-min)/F0 at 10 µM; Fluo-4 calcium fluorescence, FDSS; actives 2% (n = 4,000);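 active = duplicate-averaged calcium fluorescence ratio at least three times the standard deviation of buffer wells, a nonspecific response in parental cells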
HEK293 Ca counter = activity in parental HEK293 cells without MrgX1. shares compounds with MrgX1 antagonist. parental HEK293 calcium flux, Fluo-4 fluorescence ratio; hits give high values. fluorescence ratio F(max-min)/F0 at 10 µM. actives 0.4% (n = 4,000). AID 624114;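 active = calcium fluorescence ratio, averaged over duplicates, at least 3 SD of the buffer-well ratio, meaning a nonspecific response in receptor-free cells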;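 also: untransfected parental HEK293 lacking MrgX1 used as counterscreen for MrgX1 allosteric activators; fluorescence change taken during the second addition on a kinetic imager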
HEK293 Ca cntr2 = activity in parental HEK293 cells lacking MrgX1 receptor | shares compounds with MrgX1 antagonist | Fluo-4 calcium fluorescence (FDSS); hits give high values | fluorescence ratio F(max-min)/F0 at 10 µM | actives 8.7% (n = 4,000) | AID 624115;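 active = calcium fluorescence ratio at least three times the spread of buffer wells, meaning a non-specific response in parental cells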
Active calls of the source: *; i = inactive; / = no result shown.

SMILES	RGS4 block	MrgX1 allo act	MrgX1 agonist	MrgX1 antagonist	RGS4 act	MrgX1 ant reconf	HEK293 Ca flux	HEK293 Ca counter	HEK293 Ca cntr2
CC(Oc1ccc(Cl)cc1)C(=O)Nc1ccc(S(=O)(=O)Nc2nccs2)cc1 (stereo not given)	i	i	i	-5.6*	i	i	i	i	51*
COc1cc(NC(=O)c2nccnc2C(=O)O)cc(OC)c1	i	i	i	-6*	i	i	i	i	i
NNC(=O)C(Cc1c[nH]c2ccccc12)NC(=O)c1ccccc1 (stereo not given)	i	i	i	i	i	/	/	/	/
O=C(NCCN1CCOCC1)c1cccc(S(=O)(=O)NCc2ccccc2)c1	i	i	i	i	i	/	/	/	/
Cn1nccc1C(=O)N1CCc2c([nH]c3ccccc23)C1c1ccc(F)cc1 (stereo not given)	i	i	i	-7.3*	i	i	i	i	i
O=C(c1ccc(CS(=O)Cc2ccc(Cl)cc2)o1)N1CCN(c2ccccc2F)CC1 (stereo not given)	i	i	i	i	i	/	/	/	/
CCCCn1c(SCC(=O)Nc2cccc(OC)c2)nc2ccc(N3CCOCC3)cc2c1=O	i	i	i	-5.2*	i	i	i	i	i
CCOC(=O)C1=C(O)CSC1=Nc1ccc(C)cc1	i	i	i	-5.7*	i	i	i	i	i
Cc1sc(/C=C2\C(=O)ON=C2c2ccccc2)cc1Br	i	i	i	i	i	/	/	/	/
O=C1/C(=C\c2ccccn2)SC(=S)N1Nc1ncc(C(F)(F)F)cc1Cl	i	i	i	i	i	/	/	/	/
COc1ccccc1CNC(=O)C1CCC1	i	i	i	-7.9*	i	82%*	i	i	i
C/C(CC(=O)Nc1cc(C)ccn1)=N\NC(=O)c1cccc(F)c1	i	i	i	i	i	/	/	/	/
O=C1C2CC=C(Cl)CC2C(=O)N1CCN1CCOCC1 (stereo not given)	i	i	i	i	i	/	/	/	/
C=CCn1c(C)csc1=Nc1ccccc1C	i	i	i	i	i	/	/	/	/
CC1(C)C(C#N)=C(N)OC2=C1C(=O)CCC2	i	i	i	-5.7*	i	i	i	i	i
O=C(Nc1ccc2c(c1)OCO2)N1CCN(c2ccc(F)cc2)CC1	i	i	i	-4.7*	i	83%*	i	i	i
Cc1cc(C)n(C(C)CNS(=O)(=O)c2ccccc2)n1 (stereo not given)	i	i	i	i	i	/	/	/	/
COc1ccc(N=Cc2cc3c(cc2O)OC(N)=C(C#N)C3c2ccccc2)cc1 (stereo not given)	i	i	i	-5.9*	i	i	i	i	i
CC(=O)Nc1ccc(NC(=S)Nc2ccc(Br)cc2)cc1	i	i	i	i	i	/	/	/	/
CC(C)c1ccc(N=C2N=C(N)c3ccccc32)cc1	i	i	i	i	i	/	/	/	/
CC(C)(C)c1ccc(CN2N=Nc3ccccc3S2(=O)=O)cc1	i	i	i	i	i	/	/	/	/
CCOc1ccc(CNC(=O)c2ccc3c(c2)N(CC)CCS3)cc1	i	i	i	-6.6*	i	82%*	i	i	i
CCOc1ccc(N(CC(=O)N2CCC(Cc3ccccc3)CC2)S(C)(=O)=O)cc1	i	i	i	i	i	/	/	/	/
COc1ccc(C)cc1-n1nnnc1SCC(=O)Nc1cccnc1Cl	i	i	i	-5.9*	i	i	i	i	i
